About 1,300 (0.45%) of roughly 290,000 compounds were called active. This is one part of a sample in which actives are shown more often than they occur.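 Rule for the calls: active = inhibition above the mean plus 3 SD of all compounds in the same screening run (cut at about 4.5% in these data); inactive = the rest.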
These compounds were tested on metallo-beta-lactamase IMP-1 (Pseudomonas aeruginosa) (assay: inhibition of IMP-1 nitrocefin hydrolysis – biochemical, epi-absorbance readout, Pseudomonas aeruginosa enzyme, primary screen (AID 1556;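 note: 0% = IMP-1 with DMSO and 100% = DMSO wells lacking enzyme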)). Details: purified IMP-1, nitrocefin hydrolysis, epi-absorbance fluorescence; at 5.6 µM; stronger effect = higher value.
Method in brief: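 System: purified recombinant IMP-1 beta-lactamase. Medium: Zinc- and detergent-supplemented HEPES buffer, pH 7.1. Compound: one 5.6 µM dose […]. Schedule: 15 min preincubation plus 25 min reaction at 25 °C. Technique: Epi-absorbance fluorescence, 480 nm excitation, 530 nm emission.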

Q: Which inhibition does the source give for `CCCSc1nc2sc3c(c2c(=O)n1-c1ccc(OC)cc1)CCN(C)C3` here?
A: -1.47% (inactive)

Q: With `Cc1ccccc1Nc1nnc(SCC(=O)c2cc3ccccc3o2)s1` as the compound, how does the inhibition read?
A: 7.2% (active)

Q: How did the inhibition turn out when `Cc1cccc(N2CCN(C(=O)c3cccc(N4C(=O)C5C6C=CC(C6)C5C4=O)c3)CC2)c1C` (stereo not drawn) was run?
A: -2.92% (inactive)

Q: `COc1ccccc1C(=O)NN1C(=O)C2C3C=CC(O3)C2C1=O` (stereo not drawn) was tested. Which inhibition did it give?
A: -3.22% (inactive)

Q: How did the inhibition turn out when `Cc1ccc(CNC(=O)C2CCN(S(=O)(=O)c3ccc4nc5c(c(C(=O)O)c4c3)CC(C)CC5)CC2)cc1` (stereo not drawn) was run?
A: 5.35% (active)

Q: `COC(=O)c1nc(NC(=O)c2ccc(F)cc2)n[nH]1` was tested. Which inhibition did it give?
A: -1.83% (inactive)

Q: `CC(=O)Nc1ccc(S(=O)(=O)N(C)c2nc3ccccc3nc2Cl)cc1` was tested. Which inhibition did it give?
A: -0.55% (inactive)

Q: Which inhibition does the source give for `O=C1CC(Cc2ccccc2)C(=O)N1c1ccc(Cl)cn1` (stereo not drawn) here?
A: -3.13% (inactive)

Q: For `CCCCC(=O)Nc1ccccc1N1CCN(c2ccc(F)cc2)CC1`, which inhibition is on record?
A: -3.05% (inactive)

Q: For `O=C(Nc1cccc(F)c1)[C@@H]1CCCN1`, which inhibition is on record?
A: -1.96% (inactive)

Q: For `O=C1c2ccccc2C(=O)N1c1cccc2ccccc12`, which inhibition is on record?
A: -2.06% (inactive)

Q: `COC(=O)C1=C(C)NC2=C(C(=O)c3ccccc32)C1c1ccc(-c2ccc(C(=O)O)cc2)o1` (stereo not drawn) was tested. Which inhibition did it give?
A: 21.7% (active)

Q: Which inhibition does the source give for `Cc1ccc2occ(/C=N/NC(=O)c3ccccc3C)c(=O)c2c1` here?
A: 4.69% (active)

Q: How did the inhibition turn out when `O=C(Nc1cccc(F)c1)NC1CCCc2ccccc21` (stereo not drawn) was run?
A: -1.14% (inactive)

Q: How did the inhibition turn out when `CC(=O)Nc1ccccc1Sc1ccc2c3c(cccc13)C(=O)N(c1ccc(C)cc1)C2=O` was run?
A: -1.41% (inactive)

Q: `COc1cc(C(=S)N2CCOCC2)cc(OC)c1OC(=O)c1ccc([N+](=O)[O-])cc1[N+](=O)[O-]` was tested. Which inhibition did it give?
A: -5.07% (inactive)

Q: `COc1ccc(/C=C2\SC(=S)N(CCC(=O)Nc3ccccn3)C2=O)cc1OC` was tested. Which inhibition did it give?
A: -4.91% (inactive)

Q: With `COCCOC(=O)c1sc(=S)n(CCOC)c1N` as the compound, how does the inhibition read?
A: -0.79% (inactive)

Q: Which inhibition does the source give for `O=C(Nc1ccc(C(=O)N2CCCCC2)cc1)c1cccc([N+](=O)[O-])c1` here?
A: -1.61% (inactive)

Q: How did the inhibition turn out when `CN(C)c1nc(-c2cccnc2)nc(-c2ccc(Cl)cc2)c1C#N` was run?
A: -2.58% (inactive)

Q: How did the inhibition turn out when `CNc1nc(-c2ccccc2)cc(-c2ccccc2)n1` was run?
A: 2.66% (inactive)

Q: `CCN(Cc1ccccc1)C(=O)CCS(=O)(=O)c1ccc2c(c1)oc(=O)n2C` was tested. Which inhibition did it give?
A: -3.48% (inactive)

Q: How did the inhibition turn out when `NS(=O)(=O)c1ccc(NC(=O)COC(=O)c2c3c(nc4ccccc24)/C(=C\c2ccc4c(c2)OCO4)CCC3)cc1` was run?
A: 28% (active)

Q: How did the inhibition turn out when `Cc1c(CCC(=O)O)c(=O)oc2c(C)c(OCc3ccccc3Cl)ccc12` was run?
A: 11.5% (active)

Q: How did the inhibition turn out when `Cc1c(CCC(=O)O)c(=O)oc2cc(OCc3ccc(Br)cc3)ccc12` was run?
A: -4.45% (inactive)

Q: With `O=C(CNC(=O)c1ccccc1F)c1ccc(Br)cc1` as the compound, how does the inhibition read?
A: -2.02% (inactive)

Q: With `Cc1cc(=O)oc2cc(OCC(=O)Nc3nnc(C4CC4)s3)ccc12` as the compound, how does the inhibition read?
A: -1.51% (inactive)

Q: `Nc1c(C(=O)c2cccs2)sc2nsc(SCCN3CCCCC3)c12` was tested. Which inhibition did it give?
A: 6.4% (active)

Q: How did the inhibition turn out when `COc1cc(/C=C2\CCCc3c2nc2ccccc2c3C(=O)O)cc(Cl)c1O` was run?
A: -1.14% (inactive)

Q: `O=C1/C(=C/c2ccc3c(c2)OCO3)CCC/C1=C\c1ccc2c(c1)OCO2` was tested. Which inhibition did it give?
A: 0.49% (inactive)

Q: Which inhibition does the source give for `CCOc1ccc(N/C=C/C(=O)c2ccccc2)cc1` here?
A: -2.54% (inactive)

Q: With `Cc1ccc2c(CC(=O)NCc3cccs3)coc2c1` as the compound, how does the inhibition read?
A: -1.74% (inactive)

Q: `O=C(Nc1ccc2nccnc2c1)c1ccco1` was tested. Which inhibition did it give?
A: -1.29% (inactive)

Q: With `CCCc1cc(=O)oc2c(C)c(OCC(=O)Nc3ccccn3)ccc12` as the compound, how does the inhibition read?
A: 12.4% (active)

Q: `CC(=O)Nc1ccc(S(=O)(=O)N2CCSCC2)cc1` was tested. Which inhibition did it give?
A: -4.96% (inactive)

Q: For `c1ccc(-c2nccc(-c3ccc(-n4cnc5ccccc54)cc3)n2)nc1`, which inhibition is on record?
A: 15.8% (active)

Q: For `O=C(Nc1ccccc1)c1ccco1`, which inhibition is on record?
A: -3.16% (inactive)

Q: With `COc1ccc(Cl)cc1NC(=O)CCS(=O)(=O)c1cc2c(cc1C)NC(=O)CO2` as the compound, how does the inhibition read?
A: -3.94% (inactive)

Q: `O=C(NCCc1ccc(Cl)cc1)C1CC(=O)N(C2CCCCC2)C1` (stereo not drawn) was tested. Which inhibition did it give?
A: -3.24% (inactive)

Q: For `COc1cc(NC(=O)c2ccc3c(c2)OCO3)ccc1NC(=O)c1cccs1`, which inhibition is on record?
A: -2.83% (inactive)

Q: Which inhibition does the source give for `COc1ccc(/C=N/Nc2ccccc2C(=O)O)cc1` here?
A: -1.08% (inactive)

Q: Which inhibition does the source give for `C/C(=N\Nc1ccc(S(N)(=O)=O)cc1[N+](=O)[O-])c1cccs1` here?
A: 21.1% (active)

Q: How did the inhibition turn out when `Cc1ccc(C(=O)NCC(=O)OCc2nnc(-c3ccccc3)o2)cc1` was run?
A: -0.31% (inactive)

Q: `O=[N+]([O-])c1cc(Cl)cc(/C=N/NC(=S)Nc2cc(S(=O)(=O)N3CCOCC3)ccc2Cl)c1O` was tested. Which inhibition did it give?
A: -0.24% (inactive)

Q: Which inhibition does the source give for `CCOC(=O)CCc1c(C)c2ccc(OCc3nn[nH]n3)c(C)c2oc1=O` here?
A: -1.75% (inactive)

Q: For `CCCOc1ccc(-c2c(C(=O)N/N=C/c3ccco3)nnn2-c2nonc2N)cc1`, which inhibition is on record?
A: -3.51% (inactive)

Q: How did the inhibition turn out when `CN1C(=O)c2cccc3c(N)ccc(c23)C1=O` was run?
A: 41.5% (active)

Q: Which inhibition does the source give for `COc1ccc(NC(=O)Cn2ncn3c(cc4ccccc43)c2=O)c(OC)c1OC` here?
A: -2.6% (inactive)

From PubChem BioAssay AID1556 (The Scripps Research Institute Molecular Screening Center, 2009)
